In ChEMBL document CHEMBL1124026, “Nitrosoimidazoles: highly bactericidal analogues of 5-nitroimidazole drugs” (J Med Chem, 1988):
In brackets after ≈: the same amount, converted by molar mass.

Tests used:
[1] = Half-life measured in 0.1 M KPO4 buffer at PH 7; type: ADME; settings: 0.1 M potassium phosphate buffer
Summary of the method: (§1)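 Decay followed as loss of UV absorbance at each compound's absorbance maximum in 0.1 M potassium phosphate, pH 7.0, 0.05–1.0 mM compound. Decay first order; half-life taken as time to 50% absorbance loss, from linear regression, given as mean ± standard deviation.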

[2] = Half-life measured on Bacteroides fragilis in BHIS medium; type: ADME, organism-based; settings: Bacteroides fragilis culture
[3] = Half-life measured on Escherichia coli SR58 in BHI medium; value ranges from 1-3; type: ADME, organism-based; settings: Escherichia coli SR58 culture
Escherichia coli [4] = assay: Minimum inhibitory concentration measured against Escherichia coli AB1885 strain (UvrB- Rec+); type: functional
Summary of the method: (§2)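 Compounds serially diluted 2-fold in BHIS medium containing 5% Me2SO. Each well inoculated with bacteria from a stationary-phase culture, suspension at 10^7 cfu/mL. Incubated anaerobically at 37 °C in Gaspak jars; growth read after 17 h.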

Escherichia coli [5] = assay: Minimum inhibitory concentration measured against Escherichia coli SR58 strain (RecA- UvrB-); type: functional; summary of the method: as §2
Clostridium perfringens = assay: Minimum inhibitory concentration measured against Clostridium perfringens strain; type: functional
Summary of the method: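 Twofold serial dilutions in BHIS medium with 5% Me2SO; each well inoculated with stationary-phase bacterial suspension (10^7 cfu/mL). Plates incubated anaerobically at 37 °C in Gaspak jars; growth scored after 17 h.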

Escherichia coli [6] = assay: Minimum inhibitory concentration measured against Escherichia coli AB1157 strain (Uvr+ Rec+); type: functional; summary of the method: as §2
Bacteroides fragilis = assay: Minimum inhibitory concentration measured against Bacteroides fragilis strain; type: functional; summary of the method: as §2
[7] = Half-life measured in BHI spent medium; type: ADME
Summary of the method: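 Spent BHI medium prepared by removing E. coli by centrifugation and filtration after maximal logarithmic growth. Compound at 0.05–1.0 mM; UV absorbance at its maximum followed. First-order half-life (time to 50% absorbance loss) from linear regression, mean ± standard deviation.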

[8] = Half-life measured on Escherichia coli SR58 in BHI medium; value ranges from 4-6; type: ADME, organism-based; settings: Escherichia coli SR58 culture
[9] = Half-life measured in 0.1 M KPO4 buffer atPH 7; type: ADME; settings: 0.1 M potassium phosphate buffer, pH 7; summary of the method: as §1
Escherichia coli [10] = assay: Minimum inhibitory concentration measured against Escherichia coli EE128 strain (Uvr+ RecA-); type: functional; summary of the method: as §2
Escherichia coli [11] = assay: Minimum inhibitory concentration measured against Escherichia coli EE349 strain (UvrB- Rec+); type: functional; summary of the method: as §2
[12] = Half-life measured on Escherichia coli SR58 in BHI medium; value ranges from 3-4; type: ADME, organism-based; settings: Escherichia coli SR58 culture

| Structure (SMILES) | half-life [1] [min] | half-life [2] [min] | half-life [3] [min] | MIC (Escherichia coli [4]) [µM] | MIC (Escherichia coli [5]) [µM] | MIC (Clostridium perfringens) [µM] | MIC (Escherichia coli [6]) [µM] | MIC (Bacteroides fragilis) [µM] | half-life [7] [min] | half-life [8] [min] | half-life [9] [min] | MIC (Escherichia coli [10]) [µM] | MIC (Escherichia coli [11]) [µM] | half-life [12] [min] |
| --- | --- | --- | --- | --- | --- | --- | --- | --- | --- | --- | --- | --- | --- | --- |
| O=Nc1[nH]cnc1-c1ccccc1 | 330 | < 2 | 1 |  |  |  |  |  |  |  |  |  |  |  |
| O=[N+]([O-])c1[nH]cnc1-c1ccccc1 |  |  |  | > 500 | 130 (≈ 24.6 µg/mL) | 250 (≈ 47.3 µg/mL) | > 500 | 30 (≈ 5.68 µg/mL) |  |  |  |  |  |  |
| Cn1cnc(N=O)c1-c1ccccc1 |  | < 2 |  |  |  |  |  |  | 160 | 4 | > 600 |  |  |  |
| Cn1cnc(-c2ccccc2)c1[N+](=O)[O-] |  |  |  | > 500 | 8 (≈ 1.63 µg/mL) | 15 (≈ 3.05 µg/mL) | > 500 | < 2 |  |  |  | 30 (≈ 6.1 µg/mL) | 100 (≈ 20.3 µg/mL) |  |
| Cn1cnc(-c2ccccc2)c1N=O | 540 | < 2 |  |  |  |  |  |  | 40 |  |  |  |  | 3 |
| Cc1ncc([N+](=O)[O-])n1CCO [METRONIDAZOLE] |  |  |  | > 500 | 100 (≈ 17.1 µg/mL) | 13 (≈ 2.23 µg/mL) | > 500 | 6 (≈ 1.03 µg/mL) |  |  |  | 600 (≈ 103 µg/mL) | > 600 |  |
| Cn1cnc([N+](=O)[O-])c1-c1ccccc1 |  |  |  | > 500 | 500 (≈ 102 µg/mL) | > 500 | > 500 | 500 (≈ 102 µg/mL) |  |  |  | > 500 | ≥ 500 |  |
